These results are taken from ChEMBL document CHEMBL4014306, “Pyrazolopyrimidines as Potent Stimulators for Transient Receptor Potential Canonical 3/6/7 Channels” (J Med Chem, 2017).

Structures are written as SMILES. The source made the active and inactive calls. The calls are words filed in the database; no cut-off is given here.

Common to all, as to format: cell-based
The target in assay [1] is T1, Short transient receptor potential channel 7 (Homo sapiens) (UniProt Q9HCX4).
T1 sequence (whole entry): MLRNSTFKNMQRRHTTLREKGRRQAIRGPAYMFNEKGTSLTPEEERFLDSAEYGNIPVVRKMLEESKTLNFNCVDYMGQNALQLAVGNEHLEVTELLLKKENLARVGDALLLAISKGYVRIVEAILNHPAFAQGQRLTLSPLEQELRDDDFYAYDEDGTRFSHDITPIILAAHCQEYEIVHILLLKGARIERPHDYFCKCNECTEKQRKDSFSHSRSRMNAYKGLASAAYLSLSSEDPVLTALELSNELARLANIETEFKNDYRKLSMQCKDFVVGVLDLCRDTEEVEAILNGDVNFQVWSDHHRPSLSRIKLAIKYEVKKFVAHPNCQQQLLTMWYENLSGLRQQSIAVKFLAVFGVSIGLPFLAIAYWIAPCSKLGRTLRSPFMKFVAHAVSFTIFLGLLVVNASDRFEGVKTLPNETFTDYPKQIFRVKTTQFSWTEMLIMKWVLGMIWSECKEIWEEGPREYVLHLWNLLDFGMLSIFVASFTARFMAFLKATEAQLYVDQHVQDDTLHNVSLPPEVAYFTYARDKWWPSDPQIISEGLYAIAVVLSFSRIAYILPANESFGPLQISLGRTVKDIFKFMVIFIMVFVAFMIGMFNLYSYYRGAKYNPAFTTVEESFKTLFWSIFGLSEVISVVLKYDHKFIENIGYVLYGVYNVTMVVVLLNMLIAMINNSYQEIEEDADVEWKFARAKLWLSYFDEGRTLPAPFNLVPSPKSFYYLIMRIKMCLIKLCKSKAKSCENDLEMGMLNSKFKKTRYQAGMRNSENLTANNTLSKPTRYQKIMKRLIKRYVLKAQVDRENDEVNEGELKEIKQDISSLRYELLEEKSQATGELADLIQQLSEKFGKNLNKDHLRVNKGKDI
The assay can be described thus: Agonist activity at human TRPC7 expressed in HEK293 cells assessed as increase in membrane depolarization measured for 2.5 mins in presence of 2 mM Ca2+ by FLIPR membrane potential dye-based fluorescence assay.

The species entered for another assay is Rattus norvegicus. Kind of assay: Agonist activity at TRPC6 in rat primary glomerular mesangial cells assessed as increase in intracellular calcium level at 1 uM by Fluo4-AM dye-based fluorescence assay. In short, it runs like this: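 Rat glomerular mesangial cells, isolated by graded sieving from male Sprague–Dawley rats, collagenase-digested, cultured in RPMI 1640 with 17% FBS. Grown overnight on coverslips, then loaded with 10 μM Fluo4-AM and 0.02% pluronic F-127 for 1 h at 37 °C in 1 mM Ca2+ saline, pH 7.4. Compound at 1 μM. Confocal imaging, ex 488/em 515 nm, read as F/F0. For the 2-APB condition, 30 μM 2-APB for 2 min beforehand and kept during compound application.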

Assay [2] deals with T2, Transient receptor potential cation channel subfamily M member 5 (Homo sapiens) (UniProt Q9NZQ8).
T2 sequence (whole entry): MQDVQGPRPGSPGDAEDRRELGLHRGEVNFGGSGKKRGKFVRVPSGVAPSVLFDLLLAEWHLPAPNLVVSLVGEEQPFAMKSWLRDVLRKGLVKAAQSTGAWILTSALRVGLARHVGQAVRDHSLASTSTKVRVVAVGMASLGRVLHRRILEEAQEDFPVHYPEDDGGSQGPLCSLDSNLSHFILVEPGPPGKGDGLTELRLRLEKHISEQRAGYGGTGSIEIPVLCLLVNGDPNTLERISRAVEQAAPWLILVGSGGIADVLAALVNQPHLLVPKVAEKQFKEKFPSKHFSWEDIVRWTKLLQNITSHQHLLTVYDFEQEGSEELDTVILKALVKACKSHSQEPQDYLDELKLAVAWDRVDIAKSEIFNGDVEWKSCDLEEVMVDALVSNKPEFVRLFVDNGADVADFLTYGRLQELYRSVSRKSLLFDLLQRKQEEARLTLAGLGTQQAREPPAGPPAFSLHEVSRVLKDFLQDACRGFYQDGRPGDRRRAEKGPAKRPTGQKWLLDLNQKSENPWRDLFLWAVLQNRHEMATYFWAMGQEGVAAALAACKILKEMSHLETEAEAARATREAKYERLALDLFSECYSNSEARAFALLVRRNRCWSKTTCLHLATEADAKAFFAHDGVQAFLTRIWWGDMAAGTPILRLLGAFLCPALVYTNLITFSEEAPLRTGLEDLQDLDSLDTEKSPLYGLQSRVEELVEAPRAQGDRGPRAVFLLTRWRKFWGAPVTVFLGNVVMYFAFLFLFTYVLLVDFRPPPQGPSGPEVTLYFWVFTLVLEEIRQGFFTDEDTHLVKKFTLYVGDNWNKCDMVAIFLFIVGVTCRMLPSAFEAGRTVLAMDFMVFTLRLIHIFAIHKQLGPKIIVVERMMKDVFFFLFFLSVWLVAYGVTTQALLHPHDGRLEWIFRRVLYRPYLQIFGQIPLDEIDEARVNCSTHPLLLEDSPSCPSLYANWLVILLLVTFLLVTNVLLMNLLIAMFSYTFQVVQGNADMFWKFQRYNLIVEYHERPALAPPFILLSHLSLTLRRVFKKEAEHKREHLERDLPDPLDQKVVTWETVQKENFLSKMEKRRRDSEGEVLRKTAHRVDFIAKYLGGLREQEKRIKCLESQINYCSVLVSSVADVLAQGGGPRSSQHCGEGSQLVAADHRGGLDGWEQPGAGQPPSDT
Kind of assay: Inhibition of human TRPM5 expressed in HEK293 cells assessed as decrease in carbachol-evoked membrane depolarization at 22 uM preincubated for 2 mins followed by carbachol addition measured for 2.5 mins by FLIPR membrane potential dye-based fluorescence assay relative to control. In short, it runs like this:
(§1)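 Same TRP panel as for the stimulation tests, with FMP dye for TRPC4 and M5 and Fluo8-AM for TRPA1, V1 and M8. Compound applied for 2 min before the channel agonist (TRPC4: 1 μM DAMGO). Inhibition of the agonist response measured on a FlexStation at 32 °C.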

For assay [3], the target named is Transient receptor potential cation channel subfamily A member 1 (Homo sapiens) (UniProt O75762). Kind of assay: Inhibition of human TRPA1 expressed in HEK293 cells assessed as decrease in flufenamic acid-evoked increase in intracellular calcium level at 22 uM preincubated for 2 mins followed by flufenamic acid addition measured for 2.5 mins by Fluo8-AM dye-based fluorescence assay relative to control. The method in brief: as §1
Sequence of Transient receptor potential cation channel subfamily A member 1 (Homo sapiens) (O75762 whole entry): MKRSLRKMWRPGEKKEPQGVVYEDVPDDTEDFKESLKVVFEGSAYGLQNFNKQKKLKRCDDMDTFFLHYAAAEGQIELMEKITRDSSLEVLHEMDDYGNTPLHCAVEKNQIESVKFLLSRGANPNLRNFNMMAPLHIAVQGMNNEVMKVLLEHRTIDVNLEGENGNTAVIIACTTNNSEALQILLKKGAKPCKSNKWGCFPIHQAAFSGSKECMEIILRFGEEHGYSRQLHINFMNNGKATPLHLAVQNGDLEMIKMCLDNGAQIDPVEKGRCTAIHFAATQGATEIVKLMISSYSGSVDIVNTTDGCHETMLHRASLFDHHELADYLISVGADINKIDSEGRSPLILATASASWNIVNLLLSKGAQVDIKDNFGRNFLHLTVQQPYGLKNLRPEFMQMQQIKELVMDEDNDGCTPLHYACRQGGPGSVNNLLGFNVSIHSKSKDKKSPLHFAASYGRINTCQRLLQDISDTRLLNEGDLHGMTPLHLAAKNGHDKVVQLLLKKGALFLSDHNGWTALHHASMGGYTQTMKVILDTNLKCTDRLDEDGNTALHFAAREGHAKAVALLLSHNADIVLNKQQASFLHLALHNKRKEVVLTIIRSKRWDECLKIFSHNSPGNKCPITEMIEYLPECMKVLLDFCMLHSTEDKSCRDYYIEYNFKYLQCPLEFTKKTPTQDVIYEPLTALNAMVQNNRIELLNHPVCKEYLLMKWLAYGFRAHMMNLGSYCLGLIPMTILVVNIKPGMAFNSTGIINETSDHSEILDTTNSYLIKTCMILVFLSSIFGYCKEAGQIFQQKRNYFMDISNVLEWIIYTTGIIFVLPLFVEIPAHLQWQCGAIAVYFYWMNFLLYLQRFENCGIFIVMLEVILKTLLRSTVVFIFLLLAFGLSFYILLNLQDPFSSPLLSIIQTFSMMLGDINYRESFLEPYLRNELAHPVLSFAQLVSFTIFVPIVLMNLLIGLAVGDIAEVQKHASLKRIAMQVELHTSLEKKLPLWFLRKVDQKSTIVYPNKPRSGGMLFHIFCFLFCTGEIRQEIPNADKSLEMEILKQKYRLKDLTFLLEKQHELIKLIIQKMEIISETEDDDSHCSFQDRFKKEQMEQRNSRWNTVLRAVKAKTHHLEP

As for `CCOC(=O)N1CCC(c2cc(O)n3nc(C)c(-c4ccc(F)cc4)c3n2)CC1`, the result in assay [1] was Active.

With `Cc1nn2c(O)cc(C3CCN(C(=O)OCc4ccccc4)CC3)nc2c1-c1ccc(F)cc1`, in the assay listed under Rattus norvegicus, the result was Active.

With `CCOC(=O)N1CCC(c2cc(O)n3nc(C)c(-c4ccc(C(F)(F)F)cc4)c3n2)CC1`, the inhibition in assay [2] and in assay [3] was under 20% in each case.
